Measurements published in ChEMBL document CHEMBL2062401, “New pyrimido[5,4-e]pyrrolo[1,2-c]pyrimidines: synthesis, 2D-QSAR, anti-inflammatory, analgesic and ulcerogenicity studies” (Eur J Med Chem, 2012).
Active and inactive are the calls of the source. The rule behind the calls is not given here.

Experiments:
Rattus norvegicus [1] = experiment: Gastrointestinal toxicity in Wistar albino rat assessed as stomach ulcer index at 0.029 mmol/kg, po followed by another two compound doses in second and third days measured on fourth day post dose by acute ulcerogenicity study; assay type: organism-based; settings: in vivo
Method in brief: (§1)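 Adult Wistar rats of both sexes, 120–150 g, groups of 6, fasted 20 h; oral dose suspended in 1% Tween (vehicle group 1% Tween); fasted 2 h, fed 2 h, fasted 20 h; further doses on days 2 and 3. Scored: % incidence/10, mean ulcers per rat, mean severity score; ulcer index = sum of the three.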

Rattus norvegicus [2] = experiment: Antiinflammatory activity in Wistar albino rat assessed as inhibition of carrageenan-induced paw edema at 0.029 mmol/kg, po dosed 1 hr before carrageenan challenge measured 1 hr post carrageenan-induced inflammation; assay type: functional
Method in brief: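 Wistar albino rats of both sexes, 120–150 g, six per group, food withdrawn the day before. Given orally 0.029 mmol/kg in saline with a few drops of Tween 80, by stomach tube, 1 h before subplantar s.c. carrageenan (0.1 ml of 1%) into the right hind paw. Paw thickness measured at 1, 2, 3 and 4 h against baseline. % inhibition = 100 × (1 − Vt/Vc).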

Rattus norvegicus [3] = experiment: Antiinflammatory activity in Wistar albino rat assessed as inhibition of carrageenan-induced paw edema at 0.029 mmol/kg, po dosed 1 hr before carrageenan challenge measured 2 hrs post carrageenan-induced inflammation
Rattus norvegicus [4] = experiment: Gastrointestinal toxicity in Wistar albino rat assessed as incidence of stomach ulceration at 0.029 mmol/kg, po; assay type: organism-based; settings: in vivo
Method in brief: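 Rats given single oral dose suspended in saline with few drops Tween 80 (groups of 6); killed under deep ether anaesthesia 5 h after treatment; stomach opened along greater curvature and examined for lesions or bleeding; ulceration expressed as number of rats affected per group.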

Rattus norvegicus [5] = experiment: Antiinflammatory activity in Wistar albino rat assessed as inhibition of carrageenan-induced paw edema at 0.029 mmol/kg, po dosed 1 hr before carrageenan challenge measured 3 hrs post carrageenan-induced inflammation
Rattus norvegicus [6] = experiment: Antiinflammatory activity in Wistar albino rat assessed as inhibition of carrageenan-induced paw edema at 0.029 mmol/kg, po dosed 1 hr before carrageenan challenge measured 4 hrs post carrageenan-induced inflammation
Rattus norvegicus [7] = experiment: Gastrointestinal toxicity in Wistar albino rat assessed as incidence of stomach ulceration at 0.029 mmol/kg, po followed by another two compound doses in second and third days measured on fourth day post dose by acute ulcerogenicity study; assay type: organism-based; settings: in vivo; method in brief: as §1
Mus musculus [8] = experiment: Analgesic activity in Swiss albino mouse assessed as inhibition of acetic acid-induced writhing at 0.029 mmol/kg. po dosed 1 hr before acetic acid challenge and measured during 30 mins post acetic acid challenge; assay type: functional
Method in brief: (§2)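 Swiss albino mice of either sex, 18–22 g, six per group. Oral suspension at 0.029 mmol/kg given 1 h before 0.3 ml of 1% acetic acid i.p. Contractions counted for 30 min, starting 5 min after injection. % protection = (n − n')/n × 100 against control writhing. Potency% = % inhibition of test / % inhibition of indomethacin × 100. Mean ± SEM, ANOVA with post hoc test.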

[9] = Lipophilicity, log P of the compound; assay type: physicochemical; settings: octanol/water
Rattus norvegicus [10] = experiment: Antiinflammatory activity in Wistar albino rat assessed as inhibition of carrageenan-induced paw edema at 4 mg/kg, po dosed 1 hr before carrageenan challenge measured after carrageenan-induced inflammation; assay type: functional
Method in brief: (§3)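 Rat carrageenan paw oedema, six animals per group. Oral doses of 1, 2, 4 and 6 mg/kg in saline/Tween 80 given 1 h before 0.1 ml of 1% carrageenan s.c. into the right hind paw. Oedema measured as thickness increase over baseline. % inhibition = 100 × (1 − Vt/Vc). IC50 derived from the dose–response and reported in mg/kg and µmol/kg.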

Rattus norvegicus [11] = experiment: Antiinflammatory activity in Wistar albino rat assessed as inhibition of carrageenan-induced paw edema at 6 mg/kg, po dosed 1 hr before carrageenan challenge measured after carrageenan-induced inflammation; assay type: functional; method in brief: as §3
Homo sapiens = species: Homo sapiens; experiment: Selectivity index, ratio of inhibition of COX1 to inhibition of COX2 by Cayman's COX activity assay
Method in brief: (§4)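 COX peroxidase activity measured with a commercial COX activity assay kit (Kulmacz and Lands method), per manufacturer's instructions; % inhibition of COX-1 and COX-2 determined, selectivity expressed as ratio of COX-1 to COX-2 % inhibition.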

Rattus norvegicus [12] = experiment: Antiinflammatory activity in po dosed Wistar albino rat assessed as inhibition of carrageenan-induced paw edema dosed 1 hr before carrageenan challenge measured after carrageenan-induced inflammation; assay type: functional, organism-based; method in brief: as §3
[13] = target: Prostaglandin G/H synthase 1 (Homo sapiens) (UniProt P23219); experiment: Inhibition of COX1 by Cayman's COX activity assay; method in brief: as §4
Chain of Prostaglandin G/H synthase 1 (Homo sapiens) (P23219 whole entry): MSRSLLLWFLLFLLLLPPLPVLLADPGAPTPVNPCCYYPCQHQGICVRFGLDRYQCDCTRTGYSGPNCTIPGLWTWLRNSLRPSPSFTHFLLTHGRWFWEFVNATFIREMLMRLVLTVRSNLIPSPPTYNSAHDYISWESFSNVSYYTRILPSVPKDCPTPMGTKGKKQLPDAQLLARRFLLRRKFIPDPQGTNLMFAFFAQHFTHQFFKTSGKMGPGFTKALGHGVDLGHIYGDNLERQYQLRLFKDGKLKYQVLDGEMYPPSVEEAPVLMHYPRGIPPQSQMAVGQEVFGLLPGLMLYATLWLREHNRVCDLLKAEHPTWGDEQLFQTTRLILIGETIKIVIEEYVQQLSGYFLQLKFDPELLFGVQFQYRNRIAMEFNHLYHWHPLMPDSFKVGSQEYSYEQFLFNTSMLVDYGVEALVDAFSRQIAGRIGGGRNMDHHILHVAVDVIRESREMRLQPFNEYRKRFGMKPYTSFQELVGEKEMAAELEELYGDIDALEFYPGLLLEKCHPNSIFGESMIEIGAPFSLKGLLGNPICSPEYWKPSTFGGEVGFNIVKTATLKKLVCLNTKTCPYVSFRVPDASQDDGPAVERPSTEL

Rattus norvegicus [14] = experiment: Antiinflammatory activity in Wistar albino rat assessed as inhibition of carrageenan-induced paw edema at 2 mg/kg, po dosed 1 hr before carrageenan challenge measured after carrageenan-induced inflammation; assay type: functional; method in brief: as §3
Mus musculus [15] = experiment: Analgesic activity in Swiss albino mouse assessed as inhibition of acetic acid-induced writhing at 0.029 mmol/kg. po dosed 1 hr before acetic acid challenge and measured during 30 mins post acetic acid challenge relative to indomethacin; assay type: functional; settings: read-out: INH; method in brief: as §2
Rattus norvegicus [16] = experiment: Antiinflammatory activity in Wistar albino rat assessed as inhibition of carrageenan-induced paw edema at 1 mg/kg, po dosed 1 hr before carrageenan challenge measured after carrageenan-induced inflammation; assay type: functional; method in brief: as §3

## Cc1ccc(-c2cc(C(F)(F)F)nn2-c2ccc(S(N)(=O)=O)cc2)cc1 [CELECOXIB]
Rattus norvegicus [1]
  UI: 11.13
Rattus norvegicus [2]
  inhibition in vivo at 29 µmol/kg: 54%
Rattus norvegicus [3]
  inhibition in vivo at 29 µmol/kg: 34%
Rattus norvegicus [4]
  Activity: Toxic
Rattus norvegicus [5]
  inhibition in vivo at 29 µmol/kg: 47%
Rattus norvegicus [6]
  inhibition in vivo at 29 µmol/kg: 48%
Rattus norvegicus [7]
  Activity: 6.66%

## COc1ccc2c(c1)c(CC(=O)O)c(C)n2C(=O)c1ccc(Cl)cc1 [INDOMETHACIN]
Rattus norvegicus [1]
  UI: 14.73
Mus musculus [8]
  inhibition in vivo at 29 µmol/kg: 66.1%
Rattus norvegicus [2]
  inhibition in vivo at 29 µmol/kg: 57%
Rattus norvegicus [3]
  inhibition in vivo at 29 µmol/kg: 39%
Rattus norvegicus [4]
  Activity: Toxic
Rattus norvegicus [5]
  inhibition in vivo at 29 µmol/kg: 47%
Rattus norvegicus [6]
  inhibition in vivo at 29 µmol/kg: 51%
Rattus norvegicus [7]
  Activity: 10%

## Cc1cc(-c2ccccc2)nn1C(=O)c1nc2c(c(=O)[nH]1)C1CCCN1C(=O)N2c1ccccc1 (centres undefined)
Rattus norvegicus [1]
  UI: 10.94
[9]
  logP: 3.7
Rattus norvegicus [10]
  inhibition in vivo at 4 mg/kg: 65%
Mus musculus [8]
  inhibition in vivo at 29 µmol/kg: 39.6%
Rattus norvegicus [11]
  inhibition in vivo at 6 mg/kg: 60%
Homo sapiens
  Ratio: 1.02
Rattus norvegicus [2]
  inhibition in vivo at 29 µmol/kg: 78%
Rattus norvegicus [3]
  inhibition in vivo at 29 µmol/kg: 65%
Rattus norvegicus [12]
  IC50: 8 µmol/kg
[13]
  inhibition: Active
Rattus norvegicus [14]
  inhibition in vivo at 2 mg/kg: 45%
Rattus norvegicus [4]
  Activity: Non-toxic
Rattus norvegicus [5]
  inhibition in vivo at 29 µmol/kg: 59%
Mus musculus [15]
  writhing inhibition relative to indomethacin (potency %) at 29 µmol/kg: 59.8%
Rattus norvegicus [16]
  inhibition in vivo at 1 mg/kg: 20%
Rattus norvegicus [6]
  inhibition in vivo at 29 µmol/kg: 62%
Rattus norvegicus [7]
  Activity: 6.66%

## O=C(O)Cc1nc2c(c(=O)[nH]1)C1CCCN1C(=O)N2c1ccccc1 (centres undefined)
Rattus norvegicus [1]
  UI: 10.49
[9]
  logP: 0.749
Rattus norvegicus [10]
  inhibition in vivo at 4 mg/kg: 64%
Mus musculus [8]
  inhibition in vivo at 29 µmol/kg: 57.6%
Rattus norvegicus [11]
  inhibition in vivo at 6 mg/kg: 74%
Rattus norvegicus [2]
  inhibition in vivo at 29 µmol/kg: 77%
Rattus norvegicus [3]
  inhibition in vivo at 29 µmol/kg: 70%
Rattus norvegicus [12]
  IC50: 10 µmol/kg
Rattus norvegicus [14]
  inhibition in vivo at 2 mg/kg: 40%
Rattus norvegicus [4]
  Activity: Toxic
Rattus norvegicus [5]
  inhibition in vivo at 29 µmol/kg: 72%
Mus musculus [15]
  writhing inhibition relative to indomethacin (potency %) at 29 µmol/kg: 87.2%
Rattus norvegicus [16]
  inhibition in vivo at 1 mg/kg: 20%
Rattus norvegicus [6]
  inhibition in vivo at 29 µmol/kg: 80%
Rattus norvegicus [7]
  Activity: 8.33%

## CCOC(=O)Cc1nc2c(c(=O)[nH]1)C1CCCN1C(=O)N2c1ccccc1 (centres undefined)
Rattus norvegicus [1]
  UI: 7
[9]
  logP: 1.53
Rattus norvegicus [10]
  inhibition in vivo at 4 mg/kg: 60%
Mus musculus [8]
  inhibition in vivo at 29 µmol/kg: 70.8%
Rattus norvegicus [11]
  inhibition in vivo at 6 mg/kg: 64%
Rattus norvegicus [2]
  inhibition in vivo at 29 µmol/kg: 81%
Rattus norvegicus [3]
  inhibition in vivo at 29 µmol/kg: 80%
Rattus norvegicus [12]
  IC50: 11 µmol/kg
Rattus norvegicus [14]
  inhibition in vivo at 2 mg/kg: 32%
Rattus norvegicus [4]
  Activity: Non-toxic
Rattus norvegicus [5]
  inhibition in vivo at 29 µmol/kg: 90%
Mus musculus [15]
  writhing inhibition relative to indomethacin (potency %) at 29 µmol/kg: 107%
Rattus norvegicus [16]
  inhibition in vivo at 1 mg/kg: 12%
Rattus norvegicus [6]
  inhibition in vivo at 29 µmol/kg: 89%
Rattus norvegicus [7]
  Activity: 5%

## Cc1c(NC(=O)c2nc3c(c(=O)[nH]2)C2CCCN2C(=O)N3c2ccccc2)c(=O)n(-c2ccccc2)n1C (centres undefined)
Rattus norvegicus [1]
  UI: 7.16
[9]
  logP: 2.09
Rattus norvegicus [10]
  inhibition in vivo at 4 mg/kg: 78%
Mus musculus [8]
  inhibition in vivo at 29 µmol/kg: 63.3%
Rattus norvegicus [11]
  inhibition in vivo at 6 mg/kg: 77%
Homo sapiens
  Ratio: 1.3
Rattus norvegicus [2]
  inhibition in vivo at 29 µmol/kg: 78%
Rattus norvegicus [3]
  inhibition in vivo at 29 µmol/kg: 68%
Rattus norvegicus [12]
  IC50: 6 µmol/kg
[13]
  inhibition: Active
Rattus norvegicus [14]
  inhibition in vivo at 2 mg/kg: 48%
Rattus norvegicus [4]
  Activity: Non-toxic
Rattus norvegicus [5]
  inhibition in vivo at 29 µmol/kg: 78%
Mus musculus [15]
  writhing inhibition relative to indomethacin (potency %) at 29 µmol/kg: 95.7%
Rattus norvegicus [16]
  inhibition in vivo at 1 mg/kg: 30%
Rattus norvegicus [6]
  inhibition in vivo at 29 µmol/kg: 83%
Rattus norvegicus [7]
  Activity: 5%
